Source: PubChem BioAssay
This is a sample that favours compounds with a hit; in the whole collection about 9.4% have one here.
T cruzi repl: blocks replication of Trypanosoma cruzi; inhibition, % (test concentration not listed); AID 1885; 1.4% of 300,000 active; T. cruzi beta-gal in NIH3T3, luminescence, 90 h;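 active = mean inhibition across valid replicates above about 55%, limit read from the data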;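 also: signal also drops with host cell toxicity which is not excluded here; higher percent means less beta-gal luminescence so fewer parasites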
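System – NIH/3T3 host cells with β-galactosidase reporter T. cruzi · Doses – single 50 nL compound addition per well in DMSO · Reagent – 5000 T. cruzi trypomastigotes/well · Medium – Low-serum DMEM with 2% FBS · Timing – ≥90 h infection period, 3 h prior cell attachment · Evaluation – parasite load inhibition, % · Technique – GalScreen luminescence, 60 min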
Beta apoptosis: blocks beta cell apoptosis; 0.8% of 300,000 active; AID 435005; protection from apoptosis, % (test concentration not listed); INS-1E cytokine-induced death, ATP luminescence, 48 h; percent of positive-control rescue, neutral wells zero;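 active = Every replicate reaches about 75%, or at least half do and their mean reaches it too, limit read from the data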;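 also: higher means more ATP so stronger rescue from cytokine killing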
CSC inhib: blocks cancer stem cells; 1.1% of 300,000 active; inhibition, % at 7.5 µM; cancer stem cell-like cells viability, luminescence; in the data active = inhibition above about 75%; tested in HMLE shEcad cells
Mdm2 MdmX PPI: disrupts the human Mdm2-MdmX interaction; O15151+Q00987; SaOS-2 split-luciferase Mdm2/MdmX complementation, luminescence; inhibition, % at 8 µM; 3% of 330,000 active;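 active = inhibition of at least 50% at 8 µM in the primary screen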
Target sequence (O15151 whole entry, looked up): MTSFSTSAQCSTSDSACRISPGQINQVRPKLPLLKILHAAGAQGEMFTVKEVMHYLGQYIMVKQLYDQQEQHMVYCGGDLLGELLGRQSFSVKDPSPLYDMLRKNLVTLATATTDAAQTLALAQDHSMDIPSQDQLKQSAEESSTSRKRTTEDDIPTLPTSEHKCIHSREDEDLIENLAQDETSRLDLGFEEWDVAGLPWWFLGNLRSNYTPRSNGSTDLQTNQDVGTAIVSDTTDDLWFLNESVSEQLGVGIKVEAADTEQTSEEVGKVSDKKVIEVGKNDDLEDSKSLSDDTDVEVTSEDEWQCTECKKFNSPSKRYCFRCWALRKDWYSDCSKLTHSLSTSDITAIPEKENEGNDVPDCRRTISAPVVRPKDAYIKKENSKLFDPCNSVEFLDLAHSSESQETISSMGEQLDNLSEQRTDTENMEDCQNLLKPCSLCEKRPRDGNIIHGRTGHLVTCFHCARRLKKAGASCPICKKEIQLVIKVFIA
Target sequence (Q00987 whole entry, looked up): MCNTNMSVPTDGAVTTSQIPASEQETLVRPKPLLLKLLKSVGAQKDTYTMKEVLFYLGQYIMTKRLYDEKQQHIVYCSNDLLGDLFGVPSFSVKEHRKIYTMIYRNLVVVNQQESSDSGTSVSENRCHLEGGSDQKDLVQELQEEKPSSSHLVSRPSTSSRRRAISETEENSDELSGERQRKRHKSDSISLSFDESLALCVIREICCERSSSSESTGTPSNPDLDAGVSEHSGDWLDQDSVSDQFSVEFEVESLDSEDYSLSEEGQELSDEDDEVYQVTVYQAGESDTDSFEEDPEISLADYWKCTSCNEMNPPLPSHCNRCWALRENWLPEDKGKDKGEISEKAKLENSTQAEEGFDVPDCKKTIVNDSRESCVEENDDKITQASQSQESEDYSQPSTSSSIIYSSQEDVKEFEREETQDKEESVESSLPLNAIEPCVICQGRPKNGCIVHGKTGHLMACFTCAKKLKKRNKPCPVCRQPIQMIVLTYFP
L major viab: Leishmania major promastigote growth inhibition. Leishmania major promastigotes, resazurin fluorescence viability. inhibition, % at 10 µM. 9% of 200,000 active. AID 1063; in the data active = inhibition above about 50%;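 also: promastigotes grown with compound for 44 hours at 28 °C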
SKKanGAS inh: SKKanGAS growth inhibition | AID 1662 | S. pyogenes SKKanGAS, kanamycin growth, BacTiter-Glo, 6 h | 1.3% of 300,000 active | inhibition, % at 7.5 µM;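 active = mean replicate score, as percent of positive control median, at least 50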;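 also: strain carries kanamycin resistance gene driven by streptokinase promoter and grows in 40 µg/ml kanamycin; loss of luminescence reflects streptokinase promoter inhibition or plain growth inhibition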
Mdm2-MdmX conf: human Mdm2/MdmX binding inhibition, confirmed | 55% of 10,000 active | luminescent assay | shares compounds with Mdm2 MdmX PPI | inhibition, % at 8 µM | AID 489028; in the data active = inhibition above about 40%
FLuc counter: inhibits full-length luciferase, flagging false Mdm2/MdmX hits. shares compounds with Mdm2 MdmX PPI. inhibition, % at 8 µM. AID 504607. 77% of 6,200 active. SaOS-2 full-length luciferase counterscreen, luminescence;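 active = mean inhibition at 8 µM reaching about 37%, which flags the compound as non-specific, limit read from the data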;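 also: p53-null SaOS-2 cells with luciferase driven by a doxycycline-inducible promoter; compound on cells about two nights before reading with doxycycline added after day one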
Hits are given with their value; i = inactive; nt = no result shown.

SMILES	T cruzi repl	Beta apoptosis	CSC inhib	Mdm2 MdmX PPI	L major viab	SKKanGAS inh	Mdm2-MdmX conf	others
CCC(C)(C)n1nnnc1C(c1ccc(Cl)cc1)N1CCN(C)CC1 (centres undefined)	i	i	i	i	i	i	nt
C/C(=N\Nc1ccc(Cl)cc1)c1ccncc1	i	i	i	i	nt	i	nt
COc1ccc(C(NC(C)=O)c2cc(Cl)c3cccnc3c2O)cc1 (centres undefined)	63	95	107	76	nt	53	71	FLuc counter=i
CC(C)N(C(=O)[C@H]1C[C@H](CC(=O)NCCCN(C)C)C(=O)N2CCc3c([nH]c4cc(-c5ccco5)ccc34)[C@]12C)C(C)C	nt	nt	nt	63.3	nt	nt	i
COc1ccc(-c2ccc3c(c2)S(=O)(=O)c2cccc(C(=O)NCc4cc(C)oc4C(F)(F)F)c2C3=O)cc1OC	nt	i	i	i	nt	nt	nt
COc1ccc2[nH]cc(CC(=O)O)c2c1	nt	nt	i	i	i	nt	nt
O=C(Nc1nc2ccccc2s1)NC1CCCCC1	i	i	i	i	i	i	nt
NC1=NC[C@H](CC2CCCCC2)N1CCc1cc(C(F)(F)F)cc(C(F)(F)F)c1	i	i	102	100	nt	i	81	FLuc counter=59
O=C(N/N=C/c1c(F)cccc1Cl)C(=O)N1CCCCCC1	i	i	i	56	nt	i	i
CSc1nc(SCC(=O)NCc2ccco2)c2c3c(sc2n1)COC(C)(C)C3	i	i	nt	51	i	i	41	FLuc counter=68
C[C@]12C(=O)N(c3ccc(C(F)(F)F)cc3)C(=O)N1[C@H]1c3ccccc3OC[C@@H]1[C@H]2c1ccccc1	nt	i	i	57	nt	nt	i
COc1cc2nc(NC(=O)c3ccc(Cl)cc3)sc(=O)c2cc1OC	i	i	i	69.2	nt	i	i
CC(C)OCc1c(C(=O)OC/C(O)=C(\C#N)c2nc3ccccc3[nH]2)oc2ccccc12	i	i	i	56.7	i	i	i
Cc1c(CCOC(=O)C23CC4CC(CC(C)(C4)C2)C3)sc[n+]1CC(=O)c1ccccc1	i	i	i	54	i	i	i
COc1ccc(-c2csc(NC(=S)NC(=O)c3ccc(S(=O)(=O)N(C)C)cc3)n2)cc1OC	i	i	i	70.4	nt	i	i
COc1ccc(Cl)cc1NC(=O)CN(C)C(=O)CSc1ccc2c(c1)OCCO2	nt	i	nt	i	nt	nt	nt
O=C(NCc1nnc2c3ccccc3c(-c3ccccc3)nn12)c1ccccc1Cl	i	i	i	i	i	i	nt
COc1ccc2c(c1)sc1nc(-c3ccccc3)cn12	i	i	91	84	i	i	70	FLuc counter=114
Cc1cc(C)c(S(=O)(=O)NCc2ccccn2)c(C)c1	i	i	i	i	nt	i	nt
O=C(Nc1cccc(C(F)(F)F)c1)Nc1ccc(N2CCCC2)c(S(=O)(=O)Nc2ccccc2Cl)c1	i	103	78	99	100	i	97	FLuc counter=57
O=C1CN(c2nc(-c3ccccc3)c3cc(Cl)ccc3n2)c2ccccc2N1	i	i	i	68	i	i	i
CN1CCN(Cc2c(O)ccc3cc(Br)ccc23)CC1	i	i	i	51	i	i	i
CCOc1cccc2sc(N(CCCN(C)C)C(=O)c3ccc(S(=O)(=O)N(CC)Cc4ccccc4)cc3)nc12	i	i	i	84	nt	i	53	FLuc counter=68
CN1CCN(C2=C(Cl)C(=O)N(c3cccc(Cl)c3)C2=O)CC1	i	i	i	i	i	i	nt
CC(C)N1CCC(NC(=O)Nc2ccc3c(c2)OCO3)CC1	i	i	nt	i	i	i	nt
CN(Cc1cnccn1)Cc1cn(Cc2ccccc2)nc1-c1ccc2c(c1)OCO2	i	i	i	i	i	i	nt
